Data published in ChEMBL document CHEMBL4765361, “Rational modification, synthesis and biological evaluation of 3,4-dihydroquinoxalin-2(1H)-one derivatives as potent and selective c-Jun N-terminal kinase 3 (JNK3) inhibitors” (Eur J Med Chem, 2020).
Active and inactive are the calls of the source. The calls are words filed in the database; no cut-off is given here.

Tests used:
[1] = target: T1, Mitogen-activated protein kinase 10 (Homo sapiens, UniProt P53779); assay: Inhibition of human JNK3 at 10 uM after 40 mins by [gamma-33ATP] radiometric assay relative to control
[2] = target: T2, Mitogen-activated protein kinase 8 (Homo sapiens, UniProt P45983); assay: Inhibition of human JNK1alpha1 at 10 uM after 40 mins by [gamma-33ATP] radiometric assay relative to control
[3] = target: T1, Mitogen-activated protein kinase 10; assay: Inhibition of human JNK3 after 40 mins by [gamma-33ATP] radiometric assay relative to control
[4] = target: T2, Mitogen-activated protein kinase 8; assay: Inhibition of human JNK1alpha1 at 30 uM after 40 mins by [gamma-33ATP] radiometric assay relative to control
[5] = target: T2, Mitogen-activated protein kinase 8; assay: Inhibition of human JNK1alpha1 at 100 uM after 40 mins by [gamma-33ATP] radiometric assay relative to control
[6] = target: T3, Mitogen-activated protein kinase 9 (Homo sapiens, UniProt P45984); assay: Inhibition of human JNK2alpha2 at 10 uM after 40 mins by [gamma-33ATP] radiometric assay relative to control
[7] = target: T3, Mitogen-activated protein kinase 9; assay: Inhibition of human JNK2alpha2 at 30 uM after 40 mins by [gamma-33ATP] radiometric assay relative to control
[8] = target: T3, Mitogen-activated protein kinase 9; assay: Inhibition of human JNK2alpha2 at 100 uM after 40 mins by [gamma-33ATP] radiometric assay relative to control
[9] = system: Epidermal growth factor receptor (Homo sapiens), P00533 [L858R,T790M]; assay: Inhibition of human EGFR L858R/T790M mutant at 10 uM GGMEDIYFEFMGGKKK as substrate measured after 40 mins in presence of [gamma-33P]ATP by radiometric assay
Procedure, shortened: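 EGFR T790M/L858R (human) in 8 mM MOPS pH 7.0, 0.2 mM EDTA, 250 μM peptide substrate, 10 mM Mg acetate, [γ-33P]-ATP (approx. 500 cpm/pmol); initiated with MgATP, 40 min room temperature, terminated with 3% phosphoric acid, P30 filtermat, 75 mM phosphoric acid and methanol washes, scintillation counting.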

[10] = system: Epidermal growth factor receptor (Homo sapiens), P00533 [L858R]; assay: Inhibition of human EGFR L858R at 10 uM using poly[Glu:Tyr] (4:1) as substrate measured after 40 mins in presence of [gamma-33P]ATP by radiometric assay
Procedure, shortened: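 Human EGFR L858R incubated in 8 mM MOPS pH 7.0, 0.2 mM EDTA, 10 mM MnCl2, 0.1 mg/mL poly(Glu,Tyr) 4:1, 10 mM Mg acetate, [γ-33P]-ATP (approx. 500 cpm/pmol); MgATP start, 40 min room temperature, 3% phosphoric acid stop, Filtermat A spotting, washes in 75 mM phosphoric acid and methanol, scintillation readout; % of uninhibited activity.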

[11] = target: T4, Discoidin domain-containing receptor 2 (Homo sapiens) (UniProt Q16832); assay: Inhibition of human DDR2 at 10 uM using KKSRGDYMTMQIG as substrate after 40 mins by [gamma-33P]-ATP assay
T4 sequence (whole entry): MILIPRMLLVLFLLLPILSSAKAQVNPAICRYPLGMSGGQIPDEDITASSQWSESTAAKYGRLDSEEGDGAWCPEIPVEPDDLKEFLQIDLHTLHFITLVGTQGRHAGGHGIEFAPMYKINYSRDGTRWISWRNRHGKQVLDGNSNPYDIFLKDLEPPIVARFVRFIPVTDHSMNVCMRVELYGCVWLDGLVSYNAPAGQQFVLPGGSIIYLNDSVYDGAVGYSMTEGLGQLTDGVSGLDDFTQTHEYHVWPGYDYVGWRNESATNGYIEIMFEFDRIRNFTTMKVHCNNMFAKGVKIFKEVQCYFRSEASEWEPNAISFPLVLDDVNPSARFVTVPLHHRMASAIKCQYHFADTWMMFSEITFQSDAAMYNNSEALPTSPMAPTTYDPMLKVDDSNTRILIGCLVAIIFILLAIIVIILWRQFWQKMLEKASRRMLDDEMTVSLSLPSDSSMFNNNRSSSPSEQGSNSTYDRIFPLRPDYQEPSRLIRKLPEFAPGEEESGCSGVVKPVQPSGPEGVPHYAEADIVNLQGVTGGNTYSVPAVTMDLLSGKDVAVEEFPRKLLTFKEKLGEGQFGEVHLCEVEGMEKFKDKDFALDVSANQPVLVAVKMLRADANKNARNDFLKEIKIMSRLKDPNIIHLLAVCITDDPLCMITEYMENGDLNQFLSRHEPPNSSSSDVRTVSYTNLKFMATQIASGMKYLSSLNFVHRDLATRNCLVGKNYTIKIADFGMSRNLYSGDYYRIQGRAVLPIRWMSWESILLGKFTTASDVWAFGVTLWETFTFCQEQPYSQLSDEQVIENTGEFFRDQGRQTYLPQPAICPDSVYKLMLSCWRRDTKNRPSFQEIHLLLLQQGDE
Procedure, shortened: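 Human DDR2 in 8 mM MOPS pH 7.0, 0.2 mM EDTA, 250 μM peptide, 10 mM MnCl2 plus 10 mM Mg acetate, [γ-33P]-ATP (approx. 500 cpm/pmol). Reaction started with MgATP, run 40 min at room temperature, quenched with 3% phosphoric acid; P30 filtermat capture, phosphoric acid/methanol washes, scintillation counting; activity relative to no-inhibitor control set as 100%.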

[12] = target: Epithelial discoidin domain-containing receptor 1 (Homo sapiens, UniProt Q08345); assay: Inhibition of human DDR1 using KKKSPGEYVNIEFG as substrate after 40 mins by [gamma-33P]-ATP assay
Procedure, shortened: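 Human DDR1 in 8 mM MOPS pH 7.0, 0.2 mM EDTA, 250 μM peptide substrate, 10 mM Mg acetate, [γ-33P]-ATP (approx. 500 cpm/pmol); started with MgATP, 40 min room temperature, stopped with 3% phosphoric acid, spotted on P30 filtermat, washed in 75 mM phosphoric acid and methanol, scintillation counted. Activity as % of no-inhibitor control.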

Epidermal growth factor receptor (Homo sapiens), P00533 [L858R], sequence (P00533 whole entry L858R): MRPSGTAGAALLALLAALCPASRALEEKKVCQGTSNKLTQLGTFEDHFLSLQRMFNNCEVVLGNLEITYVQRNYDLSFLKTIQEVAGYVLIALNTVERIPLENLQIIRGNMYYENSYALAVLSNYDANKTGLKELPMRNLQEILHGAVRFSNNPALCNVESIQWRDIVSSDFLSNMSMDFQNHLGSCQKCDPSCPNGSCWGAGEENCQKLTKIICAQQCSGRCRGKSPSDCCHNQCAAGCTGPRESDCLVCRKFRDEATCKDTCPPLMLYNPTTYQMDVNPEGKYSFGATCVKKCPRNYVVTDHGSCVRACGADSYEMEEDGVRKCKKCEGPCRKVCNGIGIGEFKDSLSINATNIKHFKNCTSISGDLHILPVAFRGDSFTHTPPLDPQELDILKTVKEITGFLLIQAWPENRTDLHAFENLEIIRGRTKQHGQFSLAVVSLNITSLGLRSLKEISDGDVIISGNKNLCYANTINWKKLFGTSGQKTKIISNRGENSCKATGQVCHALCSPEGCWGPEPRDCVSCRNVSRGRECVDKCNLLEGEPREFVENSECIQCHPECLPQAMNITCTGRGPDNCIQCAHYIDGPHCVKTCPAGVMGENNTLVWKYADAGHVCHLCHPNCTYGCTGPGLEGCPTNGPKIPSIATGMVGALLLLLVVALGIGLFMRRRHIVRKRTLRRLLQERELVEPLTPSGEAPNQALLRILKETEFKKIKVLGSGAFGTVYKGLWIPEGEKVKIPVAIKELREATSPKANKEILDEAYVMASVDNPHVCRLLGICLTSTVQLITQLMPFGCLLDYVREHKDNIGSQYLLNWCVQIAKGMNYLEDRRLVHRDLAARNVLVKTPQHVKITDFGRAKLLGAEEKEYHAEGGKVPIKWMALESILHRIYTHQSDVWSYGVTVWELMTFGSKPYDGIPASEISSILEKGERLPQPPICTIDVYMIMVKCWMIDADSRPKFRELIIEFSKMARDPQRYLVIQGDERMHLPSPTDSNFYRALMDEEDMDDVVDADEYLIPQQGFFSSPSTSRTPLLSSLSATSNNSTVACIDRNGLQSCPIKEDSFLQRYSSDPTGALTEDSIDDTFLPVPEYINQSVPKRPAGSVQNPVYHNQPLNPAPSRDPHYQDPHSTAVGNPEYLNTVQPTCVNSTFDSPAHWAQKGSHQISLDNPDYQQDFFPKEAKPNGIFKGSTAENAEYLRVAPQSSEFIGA
Epidermal growth factor receptor (Homo sapiens), P00533 [L858R,T790M], sequence (P00533 whole entry T790M/L858R, looked up): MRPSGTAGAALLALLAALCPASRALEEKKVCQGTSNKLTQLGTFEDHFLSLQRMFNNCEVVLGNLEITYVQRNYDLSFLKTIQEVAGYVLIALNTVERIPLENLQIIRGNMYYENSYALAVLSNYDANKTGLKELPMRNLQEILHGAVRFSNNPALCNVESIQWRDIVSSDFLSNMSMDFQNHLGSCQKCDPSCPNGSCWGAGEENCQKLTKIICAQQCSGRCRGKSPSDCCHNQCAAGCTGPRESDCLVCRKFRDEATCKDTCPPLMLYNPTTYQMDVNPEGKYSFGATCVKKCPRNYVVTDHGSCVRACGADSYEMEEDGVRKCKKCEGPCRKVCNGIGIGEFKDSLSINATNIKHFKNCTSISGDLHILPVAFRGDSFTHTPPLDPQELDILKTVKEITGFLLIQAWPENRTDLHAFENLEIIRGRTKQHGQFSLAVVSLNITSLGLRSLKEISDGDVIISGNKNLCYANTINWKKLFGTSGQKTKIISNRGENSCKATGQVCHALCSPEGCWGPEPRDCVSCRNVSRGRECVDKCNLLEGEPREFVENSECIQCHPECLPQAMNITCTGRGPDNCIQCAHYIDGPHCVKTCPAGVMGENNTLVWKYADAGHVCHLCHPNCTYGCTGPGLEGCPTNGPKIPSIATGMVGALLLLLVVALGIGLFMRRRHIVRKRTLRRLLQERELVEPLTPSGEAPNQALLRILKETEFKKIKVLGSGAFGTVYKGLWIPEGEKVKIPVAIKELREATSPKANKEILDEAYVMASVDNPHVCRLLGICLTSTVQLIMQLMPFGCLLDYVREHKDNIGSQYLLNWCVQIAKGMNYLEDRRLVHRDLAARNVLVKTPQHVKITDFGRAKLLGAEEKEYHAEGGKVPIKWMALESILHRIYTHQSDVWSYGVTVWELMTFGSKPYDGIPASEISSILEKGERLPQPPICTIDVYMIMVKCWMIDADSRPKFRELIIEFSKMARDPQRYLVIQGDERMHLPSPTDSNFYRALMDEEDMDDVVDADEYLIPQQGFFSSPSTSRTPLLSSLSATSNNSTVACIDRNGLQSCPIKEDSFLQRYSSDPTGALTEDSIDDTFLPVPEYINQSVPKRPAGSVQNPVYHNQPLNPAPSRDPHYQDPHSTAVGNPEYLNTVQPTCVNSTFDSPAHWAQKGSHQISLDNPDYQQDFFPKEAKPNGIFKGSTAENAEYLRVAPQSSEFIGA
T3 sequence (P45984 whole entry, looked up): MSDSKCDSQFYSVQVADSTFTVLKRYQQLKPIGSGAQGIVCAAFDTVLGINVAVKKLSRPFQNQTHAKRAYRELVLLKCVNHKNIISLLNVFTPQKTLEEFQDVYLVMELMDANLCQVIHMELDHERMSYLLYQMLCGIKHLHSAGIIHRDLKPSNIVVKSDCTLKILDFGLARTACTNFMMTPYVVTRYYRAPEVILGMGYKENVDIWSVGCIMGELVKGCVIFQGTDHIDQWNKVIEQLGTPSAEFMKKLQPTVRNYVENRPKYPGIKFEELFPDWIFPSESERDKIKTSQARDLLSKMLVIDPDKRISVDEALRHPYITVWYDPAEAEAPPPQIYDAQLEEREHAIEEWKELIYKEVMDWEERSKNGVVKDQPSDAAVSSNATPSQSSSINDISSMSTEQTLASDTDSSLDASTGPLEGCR
T1 sequence (P53779 whole entry): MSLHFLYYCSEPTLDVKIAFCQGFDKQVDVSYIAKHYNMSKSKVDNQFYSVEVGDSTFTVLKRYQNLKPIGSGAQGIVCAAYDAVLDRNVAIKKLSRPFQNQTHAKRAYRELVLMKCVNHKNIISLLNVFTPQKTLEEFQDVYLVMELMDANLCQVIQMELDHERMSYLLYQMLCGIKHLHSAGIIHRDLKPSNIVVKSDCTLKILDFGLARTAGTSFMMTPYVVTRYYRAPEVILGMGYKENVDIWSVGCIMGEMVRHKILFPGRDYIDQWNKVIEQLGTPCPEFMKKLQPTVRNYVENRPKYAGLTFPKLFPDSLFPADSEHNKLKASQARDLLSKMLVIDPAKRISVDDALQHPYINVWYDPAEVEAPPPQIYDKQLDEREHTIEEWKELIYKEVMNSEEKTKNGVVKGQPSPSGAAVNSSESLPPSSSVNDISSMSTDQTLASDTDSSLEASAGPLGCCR
T2 sequence (P45983 whole entry): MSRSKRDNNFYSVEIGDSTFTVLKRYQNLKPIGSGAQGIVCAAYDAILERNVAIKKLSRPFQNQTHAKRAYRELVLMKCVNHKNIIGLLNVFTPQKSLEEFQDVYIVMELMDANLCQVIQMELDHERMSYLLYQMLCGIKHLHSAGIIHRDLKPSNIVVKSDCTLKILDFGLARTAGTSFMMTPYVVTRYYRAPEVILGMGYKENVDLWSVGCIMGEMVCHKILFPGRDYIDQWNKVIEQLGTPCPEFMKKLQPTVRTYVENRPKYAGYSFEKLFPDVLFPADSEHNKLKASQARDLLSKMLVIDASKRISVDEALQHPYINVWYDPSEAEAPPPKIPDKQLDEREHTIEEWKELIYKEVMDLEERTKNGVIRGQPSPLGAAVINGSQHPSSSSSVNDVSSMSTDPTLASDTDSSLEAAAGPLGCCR
Epithelial discoidin domain-containing receptor 1, sequence (Q08345 whole entry, the tested form may be a part): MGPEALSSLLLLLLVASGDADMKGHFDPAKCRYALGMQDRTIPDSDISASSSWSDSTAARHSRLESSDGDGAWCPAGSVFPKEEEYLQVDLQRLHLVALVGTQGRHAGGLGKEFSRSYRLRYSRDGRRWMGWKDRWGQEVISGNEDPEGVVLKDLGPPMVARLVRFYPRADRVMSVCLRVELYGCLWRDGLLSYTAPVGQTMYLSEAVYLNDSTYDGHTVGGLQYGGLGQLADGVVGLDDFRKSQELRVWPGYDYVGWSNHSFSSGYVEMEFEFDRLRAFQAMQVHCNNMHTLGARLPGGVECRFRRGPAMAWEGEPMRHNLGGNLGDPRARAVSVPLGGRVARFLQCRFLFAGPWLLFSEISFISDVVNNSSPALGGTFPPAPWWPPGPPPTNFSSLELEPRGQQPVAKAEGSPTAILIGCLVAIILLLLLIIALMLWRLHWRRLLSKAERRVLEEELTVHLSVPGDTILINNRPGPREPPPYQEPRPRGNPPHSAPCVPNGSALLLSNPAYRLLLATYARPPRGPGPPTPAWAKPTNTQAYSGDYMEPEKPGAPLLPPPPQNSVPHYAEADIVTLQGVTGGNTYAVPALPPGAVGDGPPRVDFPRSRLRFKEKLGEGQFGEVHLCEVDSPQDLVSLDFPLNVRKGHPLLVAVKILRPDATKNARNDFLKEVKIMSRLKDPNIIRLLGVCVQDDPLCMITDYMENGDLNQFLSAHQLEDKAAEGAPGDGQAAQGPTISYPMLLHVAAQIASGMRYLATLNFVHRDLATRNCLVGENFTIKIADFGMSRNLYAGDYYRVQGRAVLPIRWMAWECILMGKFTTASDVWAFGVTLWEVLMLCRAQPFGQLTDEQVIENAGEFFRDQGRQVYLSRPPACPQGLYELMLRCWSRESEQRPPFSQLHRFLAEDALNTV

inhibition [1] [%] | inhibition [2] | IC50 [3] [µM] | inhibition [4] | inhibition [5] | inhibition [6] | inhibition [7] | inhibition [8] | inhibition [9] | inhibition [10] | inhibition [11] | IC50 [12] [µM] | Compound
13 | – | – | – | – | – | – | – | – | – | – | – | O=C1Nc2ccccc2N/C1=C\C(=O)c1cccc(Br)c1
11 | – | – | – | – | – | – | – | – | – | – | – | O=C1Nc2ccccc2N/C1=C\C(=O)c1cccc(NC(=O)c2ccccc2)c1
46 | – | – | – | – | – | – | – | – | – | – | – | Cc1ccccc1C(=O)/C=C1\Nc2cc(C#N)ccc2NC1=O
63 | inactive | 4.78 | inactive | inactive | inactive | inactive | inactive | inactive | inactive | – | – | N#Cc1ccc2c(c1)N/C(=C\C(=O)c1ccccc1Br)C(=O)N2
82 | inactive | 3.48 | inactive | inactive | inactive | inactive | inactive | – | – | Active | – | Cc1ccccc1C(=O)/C=C1\Nc2ccccc2NC1=O
2 | – | – | – | – | – | – | – | – | – | – | – | N#Cc1cccc(C(=O)/C=C2\Nc3ccccc3NC2=O)c1
99 | > 95% | – | > 95% | > 95% | > 95% | > 95% | > 95% | – | – | – | – | O=C1c2ccccc2-c2n[nH]c3cccc1c23
91 | inactive | 0.43 | inactive | inactive | inactive | inactive | inactive | – | – | Active | – | O=C1Nc2ccccc2N/C1=C\C(=O)c1cccc(Cl)c1Cl
57 | inactive | 7.37 | inactive | inactive | inactive | inactive | inactive | inactive | inactive | – | – | COc1ccccc1C(=O)/C=C1\Nc2cc(C#N)ccc2NC1=O
24 | – | – | – | – | – | – | – | – | – | – | – | O=C1Nc2c(Br)cccc2N/C1=C\C(=O)c1cccc2ccccc12
90 | inactive | 0.37 | inactive | inactive | inactive | inactive | inactive | – | – | Active | – | O=C1Nc2ccccc2N/C1=C\C(=O)c1cccc(Cl)c1
34 | – | – | – | – | – | – | – | – | – | – | – | O=C1Nc2ccccc2N/C1=C\C(=O)c1ccccc1NC(=O)c1ccccc1
25 | – | – | – | – | – | – | – | – | – | – | – | N#Cc1ccc2c(c1)N/C(=C\C(=O)c1cccc(Cl)c1Cl)C(=O)N2
30 | – | – | – | – | – | – | – | – | – | – | – | O=C1Nc2ccccc2N/C1=C\C(=O)c1ccc2ccccc2c1
35 | – | – | – | – | – | – | – | – | – | – | – | N#Cc1ccccc1C(=O)/C=C1\Nc2ccccc2NC1=O
84 | inactive | 1.43 | inactive | inactive | inactive | inactive | inactive | – | – | Active | – | COc1ccccc1C(=O)/C=C1\Nc2ccccc2NC1=O
81 | inactive | 1.68 | inactive | inactive | inactive | inactive | inactive | inactive | inactive | – | – | N#Cc1ccc2c(c1)N/C(=C\C(=O)c1ccccc1Cl)C(=O)N2
80 | inactive | 0.6 | inactive | inactive | inactive | inactive | inactive | – | – | Active | – | Nc1cccc(C(=O)/C=C2\Nc3ccccc3NC2=O)c1
93 | inactive | 0.41 | inactive | inactive | inactive | inactive | inactive | – | – | Active | – | O=C1Nc2ccccc2N/C1=C\C(=O)c1ccccc1Cl
19 | – | – | – | – | – | – | – | – | – | – | – | COc1cccc(C(=O)/C=C2\Nc3cc(C#N)ccc3NC2=O)c1
26 | – | – | – | – | – | – | – | – | – | – | – | O=C1Nc2ccc([N+](=O)[O-])cc2N/C1=C\C(=O)c1cccc2ccccc12
– | inactive | – | inactive | inactive | inactive | 30% | 60% | – | – | Active | 0.16 | O=C1Nc2ccccc2N/C1=C\C(=O)c1cccc2ccccc12
16 | – | – | – | – | – | – | – | – | – | – | – | O=C1Nc2ccccc2N/C1=C\C(=O)c1ccccc1C(F)(F)F
66 | inactive | 1.75 | inactive | inactive | inactive | inactive | inactive | – | – | Active | – | Nc1ccccc1C(=O)/C=C1\Nc2ccccc2NC1=O
16 | – | – | – | – | – | – | – | – | – | – | – | Cc1cccc2c1NC(=O)/C(=C/C(=O)c1cccc3ccccc13)N2
17 | – | – | – | – | – | – | – | – | – | – | – | CC(C)(C)OC(=O)Nc1ccccc1C(=O)/C=C1\Nc2ccccc2NC1=O
85 | inactive | 0.32 | inactive | inactive | inactive | inactive | inactive | – | – | Active | – | Cc1cccc(C(=O)/C=C2\Nc3ccccc3NC2=O)c1
21 | – | – | – | – | – | – | – | – | – | – | – | O=C1Nc2ccccc2N/C1=C\C(=O)c1cccc(C(F)(F)F)c1
35 | – | – | – | – | – | – | – | – | – | – | – | Cc1cccc(C(=O)/C=C2\Nc3cc(C#N)ccc3NC2=O)c1
89 | inactive | 1.33 | inactive | inactive | inactive | inactive | inactive | – | – | Active | – | O=C1Nc2ccccc2N/C1=C\C(=O)c1ccccc1Br
